Reference: ChEMBL document CHEMBL1795313, “Synthesis and antimicrobial activities of hexahydroimidazo[1,5-a]pyridinium bromides with varying benzyl substituents” (Eur J Med Chem, 2011)

Legend:
Staphylococcus aureus = test: Antimicrobial activity against Staphylococcus aureus 6538/P after 18 hrs by microdilution method; type: functional
Method in brief: (§1)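 Broth microdilution per NCCLS M7-A4. Stocks kept on nutrient agar at 4 °C. Overnight cultures in double-strength Mueller-Hinton broth, adjusted to 10⁸ cfu/mL against McFarland 0.5. Compounds serially diluted in sterile distilled water (400 down to 0.78). Incubated at 37 °C for 18 h. MIC taken as the first well without turbidity. Wells without organism and water/medium growth controls included.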

Bacillus cereus = test: Antimicrobial activity against Bacillus cereus CCM 99 after 18 hrs by microdilution method; type: functional
Method in brief: (§2)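 NCCLS M7-A4 broth microdilution. Two-fold series from 400 to 0.78 made in sterile distilled water. Overnight bacteria in double-strength Mueller-Hinton broth, adjusted to 10⁸ cfu/mL (McFarland 0.5). Incubated 37 °C, 18 h. MIC taken as the first well without turbidity. Medium-only and water-plus-medium controls.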

Candida albicans = test: Antifungal activity against Candida albicans ATCC 10231 after 18 hrs by microdilution method; type: functional
Method in brief: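 Yeast broth microdilution per NCCLS M27-A. Stock kept on potato dextrose agar at 4 °C. Suspension in double-strength yeast glucose broth, adjusted to 10⁸ cfu/mL by McFarland 0.5. Water-based twofold series (400 down to 0.78) used. Incubated at 37 °C for 18 h. MIC is the lowest concentration with no visible turbidity.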

[1] = Acute toxicity in po dosed Swiss albino mouse after 24 hrs; type: organism-based; settings: in vivo
Method in brief: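 Mice dosed orally, 5 male and 5 female per group; limit test at 2000 mg/kg, plus classical LD50 test; toxic responses and deaths recorded over 24 h; LD50 derived from lethality.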

Klebsiella pneumoniae = test: Antimicrobial activity against Klebsiella pneumoniae CCM 2318 after 18 hrs by microdilution method; type: functional; method in brief: as §2
Proteus vulgaris = test: Antimicrobial activity against Proteus vulgaris ATCC 6897 after 18 hrs by microdilution method; type: functional; method in brief: as §2
Micrococcus luteus = test: Antimicrobial activity against Micrococcus luteus ATCC 9341 after 18 hrs by microdilution method; type: functional; method in brief: as §2
Escherichia coli = test: Antimicrobial activity against Escherichia coli ATCC 8739 after 18 hrs by microdilution method; type: functional; method in brief: as §1
[2] = tested on: Staphylococcus epidermidis; test: Antimicrobial activity against Staphylococcus epidermidis ATCC 12228 after 18 hrs by microdilution method; type: functional; method in brief: as §1
Salmonella typhimurium = test: Antimicrobial activity against Salmonella Typhimurium CCM 5445 after 18 hrs by microdilution method; type: functional, Salmonella enterica subsp. enterica serovar Typhimurium; method in brief: as §2
Pichia kudriavzevii = test: Antifungal activity against Candida krusei ATCC 6258 after 18 hrs by microdilution method; type: functional
Method in brief: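 NCCLS M27-A broth microdilution for yeast. Two-fold series from 400 to 0.78 made in sterile distilled water. Inoculum in double-strength yeast glucose broth, adjusted to 10⁸ cfu/mL (McFarland 0.5). Incubated 37 °C, 18 h. MIC taken as the first well without turbidity. Medium-only and water-plus-medium controls.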

[3] = Salmonella enterica, CCM 5445, 18 h

Row | Molecule | MIC (Staphylococcus aureus) [µg/mL] | MIC (Bacillus cereus; CCM 99, 18 h) [µg/mL] | MIC (Candida albicans; ATCC 10231, 18 h) [µg/mL] | LD50 at 24 h [1] [mg/kg] | MIC (Klebsiella pneumoniae; CCM 2318, 18 h) [µg/mL] | MIC (Proteus vulgaris; ATCC 6897, 18 h) [µg/mL] | MIC (Micrococcus luteus; ATCC 9341, 18 h) [µg/mL] | MIC (Escherichia coli; ATCC 8739, 18 h) [µg/mL] | MIC ([2]; ATCC 12228, 18 h) [µg/mL] | MIC (Salmonella typhimurium; [3]) [µg/mL] | MIC (Pichia kudriavzevii; ATCC 6258, 18 h) [µg/mL] | MIC (Bacillus cereus) [µg/mL] | MIC (Klebsiella pneumoniae) [µg/mL] | MIC (Proteus vulgaris) [µg/mL] | MIC (Micrococcus luteus) [µg/mL] | MIC (Escherichia coli) [µg/mL] | MIC [2] [µg/mL] | MIC (Salmonella typhimurium; Salmonella enterica subsp. enterica serovar Typhimurium) [µg/mL] | MIC (Candida albicans) [µg/mL] | MIC (Pichia kudriavzevii) [µg/mL]
1 | N#Cc1ccc(C[N+]2=CN3CCCCC3C2)cc1.[Br-] (centres undefined) | 1.56 | 3.12 | 0.78 | > 2000 | 12.5 | 6.25 | 0.78 | 0.78 | 1.56 | 0.78 | 0.78 |  |  |  |  |  |  |  |  | 
2 | FC(F)(F)c1ccc(C[N+]2=CN3CCCCC3C2)cc1.[Br-] (centres undefined) | 1.56 | 3.12 | 0.78 | 824 | 12.5 | 6.25 | 0.78 | 0.78 | 0.78 | 0.78 | 0.78 |  |  |  |  |  |  |  |  | 
3 | Cc1ccc(C[N+]2=CN3CCCCC3C2)cc1.[Br-] (centres undefined) | 3.12 | < 0.78 | 3.12 | > 2000 | 0.78 | 6.25 | 6.25 | 0.78 | 1.56 | 50 | 0.78 |  |  |  |  |  |  |  |  | 
4 | Cc1c(C)c(C)c(C[N+]2=CN3CCCCC3C2)c(C)c1C.[Br-] (centres undefined) | 25 | 12.5 | 50 | 1110 | 50 | 6.25 | 12.5 | 12.5 | 3.12 | 12.5 | 3.12 |  |  |  |  |  |  |  |  | 
5 | CC(C)(C)c1ccc(C[N+]2=CN3CCCCC3C2)cc1.[Br-] (centres undefined) | 100 | 200 | 25 | 838 | 200 | 50 | 12.5 | 200 | 100 | 100 | 50 |  |  |  |  |  |  |  |  | 
6 | Fc1c(F)c(F)c(C[N+]2=CN3CCCCC3C2)c(F)c1F.[Br-] (centres undefined) | 3.12 | 6.25 | 12.5 | 978 | 12.5 | 12.5 | 0.78 | 25 | 0.78 | 25 | 3.12 |  |  |  |  |  |  |  |  | 
7 | Clc1ccc(C[N+]2=CN3CCCCC3C2)cc1.[Br-] (centres undefined) | 1.56 | 3.12 | 0.78 | > 2000 | 12.5 | 6.25 | 0.78 | 3.12 | 0.78 | 0.78 | 0.78 |  |  |  |  |  |  |  |  | 
8 | Cc1cc(C)c(CN2C=[N+](Cc3c(C)cc(C)cc3C)C3CCCCC32)c(C)c1.[Cl-] (centres undefined) | 100 |  | 1600 |  |  |  |  | 1600 | 1600 |  |  |  |  |  |  |  |  |  |  | 
9 | Cc1cc(C)c(C[n+]2cn(C)c3ccccc32)c(C)c1.[Cl-] | 1600 |  | 1600 |  |  |  |  | 1600 | 1600 |  |  |  |  |  |  |  |  |  |  | 
10 | C1=[N+](Cc2ccccc2)CC2CCCCN12.[Br-] (centres undefined) | 100 | > 400 | > 400 | 907 | > 400 | > 400 | 3.12 | > 400 | 50 | > 400 | > 400 |  |  |  |  |  |  |  |  | 
11 | GENTAMICIN | 3.12 |  |  |  |  |  |  |  |  |  |  | 6.25 | 25 | 0.78 | 1.56 | 3.12 | 1.56 | 6.25 |  | 
12 | NYSTATIN |  |  |  |  |  |  |  |  |  |  |  |  |  |  |  |  |  |  | 6.25 | 3.12
13 | Clc1ccc(C[N+]2=CN3CCCCC3C2)c(Cl)c1.[Br-] (centres undefined) | 0.78 | 3.12 | 0.78 | 1890 | 12.5 | 1.56 | 0.78 | 3.12 | 0.78 | 0.78 | 0.78 |  |  |  |  |  |  |  |  | 
14 | Cc1cc(C)c(C[N+]2=CN3CCCCC3C2)c(C)c1.[Br-] (centres undefined) | 50 | 200 | 50 | 758 | 200 | 50 | 6.25 | 200 | 25 | 100 | 12.5 |  |  |  |  |  |  |  |  | 
15 | Cc1cc(C)c(C)c(C[N+]2=CN3CCCCC3C2)c1C.[Br-] (centres undefined) | 50 | 100 | 50 | 1950 | 200 | 6.25 | 12.5 | 50 | 6.25 | 50 | 6.25 |  |  |  |  |  |  |  |  | 
